ChEMBL document CHEMBL3784971, “Synthesis, characterization, antimicrobial and biofilm inhibitory studies of new esterquats” (Bioorg Med Chem Lett, 2016)
≈ marks a conversion by molar mass, not a printed value.

What was measured:
Candida parapsilosis [1] = assay: Fungicidal activity against Candida parapsilosis MTCC 1744 after 24 hrs by serial dilution method; type: functional; details: Lodderomyces parapsilosis, MTCC 1744, 24 h
Bacillus subtilis [2] = assay: Antimicrobial activity against Bacillus subtilis MTCC 121 assessed as growth inhibition after 24 hrs by agar well diffusion method; type: functional; details: MTCC 121, 24 h
Candida albicans [3] = assay: Antimicrobial activity against Candida albicans MTCC 3958 assessed as growth inhibition after 24 hrs by agar well diffusion method; type: functional; details: MTCC 3958, 24 h
Candida albicans [4] = assay: Fungicidal activity against Candida albicans MTCC 1637 after 24 hrs by serial dilution method; type: functional; details: MTCC 1637, 24 h
Candida albicans [5] = assay: Antimicrobial activity against Candida albicans MTCC 227 assessed as growth inhibition after 24 hrs by agar well diffusion method; type: functional; details: MTCC 227, 24 h
Candida albicans [6] = assay: Fungicidal activity against Candida albicans MTCC 3018 after 24 hrs by serial dilution method; type: functional; details: MTCC 3018, 24 h
Candida albicans [7] = assay: Antimicrobial activity against Candida albicans MTCC 7315 assessed as growth inhibition after 24 hrs by agar well diffusion method; type: functional; details: MTCC 7315, 24 h
Staphylococcus aureus [8] = assay: Antimicrobial activity against Staphylococcus aureus MTCC 96 assessed as growth inhibition after 24 hrs by agar well diffusion method; type: functional; details: MTCC 96, 24 h
Pichia kudriavzevii [9] = assay: Antimicrobial activity against Candida krusei MTCC 3020 assessed as growth inhibition after 24 hrs by agar well diffusion method; type: functional; details: MTCC 3020, 24 h
Candida albicans [10] = assay: Antimicrobial activity against Candida albicans MTCC 854 assessed as growth inhibition after 24 hrs by agar well diffusion method; type: functional; details: MTCC 854, 24 h
Staphylococcus aureus [11] = assay: Antimicrobial activity against Staphylococcus aureus MLS16 MTCC 2940 assessed as growth inhibition after 24 hrs by agar well diffusion method; type: functional; details: MLS16 MTCC 2940, 24 h
Candida parapsilosis [12] = assay: Antimicrobial activity against Candida parapsilosis MTCC 1744 assessed as growth inhibition after 24 hrs by agar well diffusion method; type: functional; details: Lodderomyces parapsilosis, MTCC 1744, 24 h
Staphylococcus aureus [13] = assay: Bactericidal activity against Staphylococcus aureus MTCC 96 after 24 hrs by serial dilution method; type: functional; details: MTCC 96, 24 h
Staphylococcus aureus [14] = assay: Bactericidal activity against Staphylococcus aureus MLS16 MTCC 2940 after 24 hrs by serial dilution method; type: functional; details: MLS16 MTCC 2940, 24 h
Pichia sporocuriosa [15] = assay: Fungicidal activity against Issatchenkia hanoiensis MTCC 4755 after 24 hrs by serial dilution method; type: functional; details: MTCC 4755, 24 h
Candida albicans [16] = assay: Fungicidal activity against Candida albicans MTCC 4748 after 24 hrs by serial dilution method; type: functional; details: MTCC 4748, 24 h
Staphylococcus aureus [17] = assay: Antibiofilm activity against Staphylococcus aureus MLS16 MTCC 2940 after 24 hrs by crystal violet staining based assay; type: functional, organism-based; details: MLS16 MTCC 2940, 24 h
Method in brief: (§1)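 Biofilm inhibition tested for amine esters and esterquats. IC50 values (µg/mL) are the mean of three determinations, with ciprofloxacin as reference.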

Candida albicans [18] = assay: Antimicrobial activity against Candida albicans MTCC 1637 assessed as growth inhibition after 24 hrs by agar well diffusion method; type: functional; details: MTCC 1637, 24 h
Raoultella planticola [19] = assay: Antimicrobial activity against Klebsiella planticola MTCC 530 assessed as growth inhibition after 24 hrs by agar well diffusion method; type: functional; details: MTCC 530, 24 h
Escherichia coli [20] = assay: Antimicrobial activity against Escherichia coli MTCC 739 assessed as growth inhibition after 24 hrs by agar well diffusion method; type: functional; details: MTCC 739, 24 h
Bacillus subtilis [21] = assay: Bactericidal activity against Bacillus subtilis MTCC 121 after 24 hrs by serial dilution method; type: functional; details: MTCC 121, 24 h
Candida albicans [22] = assay: Fungicidal activity against Candida albicans MTCC 227 after 24 hrs by serial dilution method; type: functional; details: MTCC 227, 24 h
Staphylococcus aureus [23] = assay: Antibiofilm activity against Staphylococcus aureus MTCC 96 after 24 hrs by crystal violet staining based assay; type: functional, organism-based; details: MTCC 96, 24 h; method in brief: as §1
Pichia kudriavzevii [24] = assay: Fungicidal activity against Candida krusei MTCC 3020 after 24 hrs by serial dilution method; type: functional; details: MTCC 3020, 24 h
Pichia sporocuriosa [25] = assay: Antimicrobial activity against Issatchenkia hanoiensis MTCC 4755 assessed as growth inhibition after 24 hrs by agar well diffusion method; type: functional; details: MTCC 4755, 24 h
Nakaseomyces glabratus [26] = assay: Fungicidal activity against Candida glabrata MTCC 3019 after 24 hrs by serial dilution method; type: functional; details: MTCC 3019, 24 h
Raoultella planticola [27] = assay: Bactericidal activity against Klebsiella planticola MTCC 530 after 24 hrs by serial dilution method; type: functional; details: MTCC 530, 24 h
Micrococcus luteus [28] = assay: Antimicrobial activity against Micrococcus luteus MTCC 2470 assessed as growth inhibition after 24 hrs by agar well diffusion method; type: functional; details: MTCC 2470, 24 h
Candida albicans [29] = assay: Fungicidal activity against Candida albicans MTCC 183 after 24 hrs by serial dilution method; type: functional; details: MTCC 183, 24 h
Candida albicans [30] = assay: Antimicrobial activity against Candida albicans MTCC 4748 assessed as growth inhibition after 24 hrs by agar well diffusion method; type: functional; details: MTCC 4748, 24 h
Micrococcus luteus [31] = assay: Bactericidal activity against Micrococcus luteus MTCC 2470 after 24 hrs by serial dilution method; type: functional; details: MTCC 2470, 24 h
Micrococcus luteus [32] = assay: Antibiofilm activity against Micrococcus luteus MTCC 2470 after 24 hrs by crystal violet staining based assay; type: functional, organism-based; details: MTCC 2470, 24 h; method in brief: as §1
Candida albicans [33] = assay: Fungicidal activity against Candida albicans MTCC 854 after 24 hrs by serial dilution method; type: functional; details: MTCC 854, 24 h
Candida albicans [34] = assay: Fungicidal activity against Candida albicans MTCC 3017 after 24 hrs by serial dilution method; type: functional; details: MTCC 3017, 24 h
Pseudomonas aeruginosa = assay: Antimicrobial activity against Pseudomonas aeruginosa MTCC 2453 assessed as growth inhibition after 24 hrs by agar well diffusion method; type: functional; details: MTCC 2453, 24 h
[Candida] aaseri [35] = Antimicrobial activity against Candida aaseri MTCC 1962 assessed as growth inhibition after 24 hrs by agar well diffusion method; type: functional; details: Yamadazyma aaseri, MTCC 1962, 24 h
[Candida] aaseri [36] = Fungicidal activity against Candida aaseri MTCC 1962 after 24 hrs by serial dilution method; type: functional; details: Yamadazyma aaseri, MTCC 1962, 24 h
Nakaseomyces glabratus [37] = assay: Antimicrobial activity against Candida glabrata MTCC 3019 assessed as growth inhibition after 24 hrs by agar well diffusion method; type: functional; details: MTCC 3019, 24 h
Escherichia coli [38] = assay: Bactericidal activity against Escherichia coli MTCC 739 after 24 hrs by serial dilution method; type: functional; details: MTCC 739, 24 h
Candida albicans [39] = assay: Fungicidal activity against Candida albicans MTCC 7315 after 24 hrs by serial dilution method; type: functional; details: MTCC 7315, 24 h
Candida albicans [40] = assay: Antimicrobial activity against Candida albicans MTCC 3017 assessed as growth inhibition after 24 hrs by agar well diffusion method; type: functional; details: MTCC 3017, 24 h
Candida albicans [41] = assay: Antimicrobial activity against Candida albicans MTCC 3018 assessed as growth inhibition after 24 hrs by agar well diffusion method; type: functional; details: MTCC 3018, 24 h
Candida albicans [42] = assay: Fungicidal activity against Candida albicans MTCC 3958 after 24 hrs by serial dilution method; type: functional; details: MTCC 3958, 24 h
Bacillus subtilis [43] = assay: Antibiofilm activity against Bacillus subtilis MTCC 121 after 24 hrs by crystal violet staining based assay; type: functional, organism-based; details: MTCC 121, 24 h; method in brief: as §1
Candida albicans [44] = assay: Antimicrobial activity against Candida albicans MTCC 183 assessed as growth inhibition after 24 hrs by agar well diffusion method; type: functional; details: MTCC 183, 24 h

Work on `CCCCCCCCCCCC[N+](C)(C)CCCCCCCCCCC(=O)OC.[Cl-]` yielded an MFC (Candida parapsilosis [1]) of 62.5 µg/mL, an MIC (Bacillus subtilis [2]) of 15.6 µg/mL and an MIC (Candida albicans [3]) of 62.5 µg/mL. It also gave an MFC (Candida albicans [4]) of 62.5 µg/mL, an MIC (Candida albicans [5]) of 31.2 µg/mL and an MFC (Candida albicans [6]) of 62.5 µg/mL. It also gave an MIC (Candida albicans [7]) of 31.2 µg/mL, an MIC (Staphylococcus aureus [8]) of 15.6 µg/mL and an MIC (Pichia kudriavzevii [9]) of 62.5 µg/mL. It also gave an MIC (Candida albicans [10]) of 31.2 µg/mL, an MIC (Staphylococcus aureus [11]) of 7.8 µg/mL and an MIC (Candida parapsilosis [12]) of 62.5 µg/mL. The MBC (Staphylococcus aureus [13]) was 31.2 µg/mL, the MBC (Staphylococcus aureus [14]) was 31.2 µg/mL and the MFC (Pichia sporocuriosa [15]) was 62.5 µg/mL. It also gave an MFC (Candida albicans [16]) of 31.2 µg/mL, an IC50 (Staphylococcus aureus [17]) of 22.2 µg/mL and an MIC (Candida albicans [18]) of 62.5 µg/mL. The MIC (Raoultella planticola [19]) was 7.8 µg/mL, the MIC (Escherichia coli [20]) was 15.6 µg/mL and the MBC (Bacillus subtilis [21]) was 31.2 µg/mL. It also gave an MFC (Candida albicans [22]) of 31.2 µg/mL, an IC50 (Staphylococcus aureus [23]) of 9.1 µg/mL and an MFC (Pichia kudriavzevii [24]) of 62.5 µg/mL. It also gave an MIC (Pichia sporocuriosa [25]) of 31.2 µg/mL, an MFC (Nakaseomyces glabratus [26]) of 31.2 µg/mL and an MBC (Raoultella planticola [27]) of 15.6 µg/mL. It also gave an MIC (Micrococcus luteus [28]) of 7.8 µg/mL, an MFC (Candida albicans [29]) of 31.2 µg/mL and an MIC (Candida albicans [30]) of 15.6 µg/mL. The MBC (Micrococcus luteus [31]) was 31.2 µg/mL, the IC50 (Micrococcus luteus [32]) was 8.8 µg/mL and the MFC (Candida albicans [33]) was 62.5 µg/mL. The MFC (Candida albicans [34]) was 62.5 µg/mL, the MIC (Pseudomonas aeruginosa) was over 125 µg/mL and the MIC ([Candida] aaseri [35]) was 31.2 µg/mL. It also gave an MFC ([Candida] aaseri [36]) of 62.5 µg/mL, an MIC (Nakaseomyces glabratus [37]) of 31.2 µg/mL and an MBC (Escherichia coli [38]) of 31.2 µg/mL. It also gave an MFC (Candida albicans [39]) of 31.2 µg/mL, an MIC (Candida albicans [40]) of 31.2 µg/mL and an MIC (Candida albicans [41]) of 62.5 µg/mL. The MFC (Candida albicans [42]) was 31.2 µg/mL, the IC50 (Bacillus subtilis [43]) was 8.5 µg/mL and the MIC (Candida albicans [44]) was 31.2 µg/mL.
`Clc1ccc(COC(Cn2ccnc2)c2ccc(Cl)cc2Cl)c(Cl)c1` (stereo not drawn) [MICONAZOLE] showed an MFC (Candida parapsilosis [1]) of 7.8 µg/mL (≈ 18.7 µM), an MIC (Candida albicans [3]) of 7.8 µg/mL (≈ 18.7 µM) and an MFC (Candida albicans [4]) of 15.6 µg/mL (≈ 37.5 µM). The MIC (Candida albicans [5]) was 7.8 µg/mL (≈ 18.7 µM), the MFC (Candida albicans [6]) was 7.8 µg/mL (≈ 18.7 µM) and the MIC (Candida albicans [7]) was 7.8 µg/mL (≈ 18.7 µM). It also gave an MIC (Pichia kudriavzevii [9]) of 7.8 µg/mL (≈ 18.7 µM), an MIC (Candida albicans [10]) of 7.8 µg/mL (≈ 18.7 µM) and an MIC (Candida parapsilosis [12]) of 7.8 µg/mL (≈ 18.7 µM). It also gave an MFC (Pichia sporocuriosa [15]) of 7.8 µg/mL (≈ 18.7 µM), an MFC (Candida albicans [16]) of 7.8 µg/mL (≈ 18.7 µM) and an MIC (Candida albicans [18]) of 7.8 µg/mL (≈ 18.7 µM). For the same compound, the MFC (Candida albicans [22]) was 15.6 µg/mL (≈ 37.5 µM), the MFC (Pichia kudriavzevii [24]) was 7.8 µg/mL (≈ 18.7 µM) and the MIC (Pichia sporocuriosa [25]) was 7.8 µg/mL (≈ 18.7 µM). It also gave an MFC (Nakaseomyces glabratus [26]) of 15.6 µg/mL (≈ 37.5 µM), an MFC (Candida albicans [29]) of 7.8 µg/mL (≈ 18.7 µM) and an MIC (Candida albicans [30]) of 7.8 µg/mL (≈ 18.7 µM). The MFC (Candida albicans [33]) was 15.6 µg/mL (≈ 37.5 µM), the MFC (Candida albicans [34]) was 7.8 µg/mL (≈ 18.7 µM) and the MIC ([Candida] aaseri [35]) was 7.8 µg/mL (≈ 18.7 µM). It also gave an MFC ([Candida] aaseri [36]) of 7.8 µg/mL (≈ 18.7 µM), an MIC (Nakaseomyces glabratus [37]) of 7.8 µg/mL (≈ 18.7 µM) and an MFC (Candida albicans [39]) of 7.8 µg/mL (≈ 18.7 µM). The MIC (Candida albicans [40]) was 7.8 µg/mL (≈ 18.7 µM), the MIC (Candida albicans [41]) was 7.8 µg/mL (≈ 18.7 µM) and the MFC (Candida albicans [42]) was 15.6 µg/mL (≈ 37.5 µM). It also gave an MIC (Candida albicans [44]) of 7.8 µg/mL (≈ 18.7 µM).
